The text below walks through data of ChEMBL document CHEMBL1156527, “Potent D-peptide inhibitors of HIV-1 entry” (Proc Natl Acad Sci U S A, 2007).

A short description of data set [1]: Binding affinity to HIV1 N-trimer gp41 mimic IZN36 by surface plasmon resonance analysis.
Data set [2] has as its system Human immunodeficiency virus 1. Briefly: Antiviral activity against HIV1 JRFL in HOS-CD4-CCR5 cells by viral infectivity assay. Type of data set: functional, organism-based. As to conditions: Human immunodeficiency virus 1, JRFL. The method, boiled down: (§1)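 Single-cycle pseudovirion entry assay. HXB2 pseudovirions were used on HOS-CD4-CXCR4 cells, and BaL or JRFL on HOS-CD4-CCR5 cells. 8 μg/ml DEAE-Dextran served as fusion enhancer, and medium was changed ≈24 h post-infection. DMSO-dissolved samples were run at 1% final DMSO against a 1% DMSO uninhibited control. IC50 comes from duplicate assays. Toxicity was checked microscopically and by luciferase with VSV-G pseudotyped virions, where a >10% loss meant toxicity.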

In data set [3] the test system is Human immunodeficiency virus 1. Briefly: Antiviral activity against HIV1 HXB2 in HOS-CD4-CXCR4 cells by viral infectivity assay. Type of data set: functional, organism-based. As to conditions: Human immunodeficiency virus 1, HXB2. The method, boiled down: as §1
The subject of data set [4] is Human immunodeficiency virus 1. Briefly: Antiviral activity against HIV1 BaL in HOS-CD4-CCR5 cells by viral infectivity assay. In kind it is functional, organism-based. As to conditions: Human immunodeficiency virus 1, BaL. The method in brief:
as §1

In the next data set the test system is HOS. Briefly: Cytotoxicity in VSV-G pseudotyped virion infected human HOS-CD4-CXCR4 cells assessed as luciferase level at 100 uM after 24 hrs. In kind it is cell-based. The method in brief:
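Single-cycle infection in HOS-CD4 target cells with VSV-G-pseudotyped luciferase virions in the presence of peptide, using 8 μg/ml DEAE-Dextran as fusion enhancer. Media were changed about 24 h after infection. DMSO-dissolved samples were run at 1% final DMSO against a 1% DMSO uninhibited control. A luciferase drop of more than 10% counted as cytotoxicity, alongside microscopic inspection at about 24 h.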

The subject of data set [5] is Human immunodeficiency virus 1. Briefly: Antiviral activity against HIV1 JRFL in HOS-CD4-CCR5 cells at 100 uM by viral infectivity assay. Type of data set: functional, organism-based. The method in brief: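 JRFL pseudovirions were tested in single-cycle infection of HOS-CD4-CCR5 cells with 8 μg/ml DEAE-Dextran and a medium change ≈24 h post-infection. Inhibition was scored at 100 μM. DMSO-dissolved samples were at 1% final DMSO, normalized to a 1% DMSO control.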

The source made the active and inactive calls. No cut-off for these calls is given here.

Turning to `CC(C)C[C@@H](NC(=O)[C@@H](Cc1c[nH]c2ccccc12)NC(=O)[C@@H](CCCNC(=N)N)NC(=O)[C@@H](Cc1c[nH]c2ccccc12)NC(=O)[C@@H](CCC(=O)O)NC(=O)[C@H]1CCCN1C(=O)[C@@H](Cc1ccc(O)cc1)NC(=O)[C@@H](CC(=O)O)NC(=O)[C@@H](CS)NC(=O)[C@@H](C)NC(=O)CNC(=O)[C@H](N)CCCCN)C(=O)N[C@H](CS)C(=O)N[C@H](C)C(=O)N[C@H](C)C(=O)O`, the Kd – broadly, the concentration at which binding is half-saturated – in data set [1] was determined as 0.13 µM. In addition, the values for the IC50 in data set [2] and in data set [3] were 66 µM and 1.3 µM, respectively.

Regarding `CC(C)C[C@@H](NC(=O)[C@@H](CC(C)C)NC(=O)[C@@H](CCC(=O)O)NC(=O)[C@@H](CS)NC(=O)[C@@H](C)NC(=O)CNC(=O)[C@@H](CCCCN)NC(=O)[C@H](N)CCCCN)C(=O)NCC(=O)N[C@H](Cc1c[nH]c2ccccc12)C(=O)N[C@H](CCC(=O)O)C(=O)N[C@H](Cc1c[nH]c2ccccc12)C(=O)N[C@H](C)C(=O)N[C@H](Cc1c[nH]c2ccccc12)C(=O)N[C@H](CC(C)C)C(=O)N[C@H](CS)C(=O)N[C@H](C)C(=O)N[C@H](C)C(=O)O`, the half-maximal inhibitory concentration (IC50) (in general, the concentration needed to halve the response being measured) was 12 µM in data set [4], more than 25 µM in data set [2] and 9.5 µM in data set [3]. In data set [1], this compound had a Kd of 7 µM. The Activity entry with HOS was “Toxic”.

Turning to `CC(C)C[C@@H](NC(=O)[C@@H](Cc1c[nH]c2ccccc12)NC(=O)[C@@H](CCC(N)=O)NC(=O)[C@@H](Cc1c[nH]c2ccccc12)NC(=O)[C@@H](CCC(=O)O)NC(=O)[C@H]1CCCN1C(=O)[C@@H](Cc1ccc(O)cc1)NC(=O)[C@@H](CC(=O)O)NC(=O)[C@@H](CS)NC(=O)[C@@H](C)NC(=O)CNC(=O)[C@H](N)CCCCN)C(=O)N[C@H](CS)C(=O)N[C@H](C)C(=O)N[C@H](C)C(=O)O`, the results for the IC50 in data set [4], in data set [2] and in data set [3] were 2.2 µM, 24 µM and 0.62 µM, respectively. Moreover, the dissociation constant (Kd) in data set [1] stood at 0.08 µM.

For `CC(C)C[C@@H](NC(=O)[C@@H](Cc1c[nH]c2ccccc12)NC(=O)[C@@H](CCCNC(=N)N)NC(=O)[C@@H](Cc1c[nH]c2ccccc12)NC(=O)[C@@H](CCC(=O)O)NC(=O)[C@H]1CCCN1C(=O)[C@@H](Cc1ccc(O)cc1)NC(=O)[C@@H](CC(=O)O)NC(=O)[C@@H](CS)NC(=O)[C@@H](C)NC(=O)CNC(=O)[C@@H](CCCCN)NC(=O)[C@H](N)CCCCN)C(=O)N[C@H](CS)C(=O)N[C@H](C)C(=O)N[C@H](C)C(=O)O`, the Kd in data set [1] was determined as 0.17 µM. The compound also gave an IC50 in data set [3] of 2.6 µM.

For `CC(C)C[C@@H](NC(=O)[C@@H](Cc1c[nH]c2ccccc12)NC(=O)[C@@H](CCC(N)=O)NC(=O)[C@@H](Cc1c[nH]c2ccccc12)NC(=O)[C@@H](CCC(=O)O)NC(=O)[C@@H](CCCCN)NC(=O)[C@@H](Cc1ccc(O)cc1)NC(=O)[C@@H](CC(=O)O)NC(=O)[C@@H](CS)NC(=O)[C@@H](C)NC(=O)CNC(=O)[C@H](N)CCCCN)C(=O)N[C@H](CS)C(=O)N[C@H](C)C(=O)N[C@H](C)C(=O)O`, the dissociation constant Kd in data set [1] worked out at 0.17 µM. The IC50 is 110 µM in data set [2] and 1.7 µM in data set [3].

Regarding `CC(C)C[C@@H](NC(=O)[C@@H](Cc1c[nH]c2ccccc12)NC(=O)[C@@H](CCCNC(=N)N)NC(=O)[C@@H](Cc1c[nH]c2ccccc12)NC(=O)[C@@H](CCC(=O)O)NC(=O)[C@H]1CCCN1C(=O)[C@@H](CO)NC(=O)[C@@H](CCC(=O)O)NC(=O)[C@@H](CS)NC(=O)[C@@H](C)NC(=O)CNC(=O)[C@@H](CCCCN)NC(=O)[C@H](N)CCCCN)C(=O)N[C@H](CS)C(=O)N[C@H](C)C(=O)N[C@H](C)C(=O)O`, inhibition in data set [3] was half-maximal at 2.2 µM (IC50).

`CC(C)C[C@@H](NC(=O)[C@@H](Cc1c[nH]c2ccccc12)NC(=O)[C@@H](CCCNC(=N)N)NC(=O)[C@@H](Cc1c[nH]c2ccccc12)NC(=O)[C@@H](CCC(=O)O)NC(=O)[C@H]1CCCN1C(=O)[C@@H](CO)NC(=O)[C@@H](CCC(=O)O)NC(=O)[C@H](CS)NC(=O)[C@@H](C)NC(=O)CNC(=O)[C@@H](CCCCN)NC(=O)[C@H](N)CCCCN)C(=O)N[C@@H](CS)C(=O)N[C@H](C)C(=O)N[C@H](C)C(=O)O`: the result in data set [5] was inactive.
